Data published in ChEMBL document CHEMBL1124451, “[(1H-imidazol-1-yl)methyl]- and [(3-pyridinyl)methyl]pyrroles as thromboxane synthetase inhibitors” (J Med Chem, 1989).

Experiments:
Mus musculus [1] = experiment: Activity at 10 mg/kg given intravenously against mortality in a pulmonary thromboembolism model in mice (10 animals) at -1h; format: functional; conditions: route intravenous
Procedure, shortened: (§1)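 Male Swiss-Webster mice (22-26 g); test material given iv in 0.2 mL CMC before challenge (mostly at -3 h, one group at -1 h). At hour 0, collagen extract plus epinephrine hydrochloride given iv in 0.2 mL 0.9% saline via tail vein. The collagen amount was set per lot as the minimum giving 90-100% mortality in CMC-vehicle controls. Readout: % surviving at 24 h.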

Mus musculus [2] = experiment: Activity at 25 mg/kg given intravenously against mortality in a pulmonary thromboembolism model in mice (9 animals) at -3h; format: functional; conditions: route intravenous; procedure, shortened: as §1
Homo sapiens [3] = species: Homo sapiens; experiment: In vitro inhibition of ADP-induced aggregation of human platelet rich plasma in the presence of pig aortal microsomes.; format: functional; conditions: Aorta
Procedure, shortened: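 Human citrated blood (0.38% citrate final), PRP by centrifugation at 200g, room temperature. Drug added to 1.0 mL PRP, 2 min at 37 °C with stirring (500 rpm), then pig aortal microsomes 3 min; microsome amount set by the dazoxiben standard. Aggregation induced by 5 μM ADP (final), read turbidimetrically.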

Mus musculus [4] = experiment: Activity at 10 mg/kg […] against mortality in a pulmonary thromboembolism model in mice (10 animals) at -5h following oral administration; format: functional
Procedure, shortened: (§2)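 Male Swiss-Webster mice (22-26 g), 10 per group (one group of 9); test material given po in 0.2 mL CMC at -1, -3, -5 or -18 h before challenge. At hour 0, collagen extract plus epinephrine hydrochloride given iv via tail vein in 0.9% saline. The collagen amount was titrated per lot to 90-100% mortality in vehicle controls. Readout: % surviving at 24 h.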

Mus musculus [5] = experiment: Activity at 10 mg/kg […] against mortality in a pulmonary thromboembolism model in mice (10 animals) at -1h following oral administration; format: functional; procedure, shortened: as §2
Mus musculus [6] = experiment: Activity at 10 mg/kg […] against mortality in a pulmonary thromboembolism model in mice (10 animals) at -7h following oral administration; format: functional
Mus musculus [7] = experiment: Activity at 10 mg/kg […] against mortality in a pulmonary thromboembolism model in mice (10 animals) at -18h following oral administration; format: functional; procedure, shortened: as §2
Mus musculus [8] = experiment: Activity at 10 mg/kg […] against mortality in a pulmonary thromboembolism model in mice (10 animals) at -3h following oral administration; format: functional; procedure, shortened: as §2
Homo sapiens [9] = species: Homo sapiens; experiment: Relative potency to inhibit ADP-induced aggregation of human platelet rich plasma compared to that of dazoxiben, in vitro using pig aortal microsomes.; format: functional; conditions: Aorta
[10] = target: T1, Thromboxane-A synthase (Homo sapiens) (UniProt P24557); experiment: Relative potency of thromboxane A2 synthetase as reduced ADP-induced aggregation of human platelet rich plasma compared to dazoxiben; format: functional, cell-free
T1 sequence (whole entry): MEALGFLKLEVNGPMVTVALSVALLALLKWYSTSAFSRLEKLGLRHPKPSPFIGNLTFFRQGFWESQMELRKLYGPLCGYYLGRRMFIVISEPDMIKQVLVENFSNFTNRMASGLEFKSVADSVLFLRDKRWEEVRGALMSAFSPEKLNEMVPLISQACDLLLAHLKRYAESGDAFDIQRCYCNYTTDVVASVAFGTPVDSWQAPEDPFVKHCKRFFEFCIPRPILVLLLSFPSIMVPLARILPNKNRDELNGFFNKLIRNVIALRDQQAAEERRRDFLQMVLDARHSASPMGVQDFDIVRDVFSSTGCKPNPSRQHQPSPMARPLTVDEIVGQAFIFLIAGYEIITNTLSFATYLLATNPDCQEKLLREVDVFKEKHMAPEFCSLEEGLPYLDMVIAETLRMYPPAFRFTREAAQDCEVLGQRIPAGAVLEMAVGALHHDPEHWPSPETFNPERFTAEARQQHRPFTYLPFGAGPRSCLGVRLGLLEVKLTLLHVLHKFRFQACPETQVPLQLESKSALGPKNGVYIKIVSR

Mus musculus [11] = experiment: Activity at 10 mg/kg given intravenously against mortality in a pulmonary thromboembolism model in mice (10 animals) at -3h; format: functional; conditions: route intravenous; procedure, shortened: as §1
Rattus norvegicus = experiment: Effect of perorally administered compound on systolic blood pressure and proteinuria was studied with a 5/6 renal ablated rat as a model of progressive injury; format: functional, Artery
Procedure, shortened: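 Male Munich Wistar rats (200-270 g) with 5/6 renal ablation were dosed in drinking water from 1 week post-surgery at 68, 205 or 410 mg/kg/day; controls received water. Conscious systolic pressure measured weekly by tail cuff. 24-h urinary protein measured every 2 weeks by the sulfosalicylic acid method.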

Mus musculus [12] = experiment: Activity at 10 mg/kg […] against mortality in a pulmonary thromboembolism model in mice (9 animals) at -3h following oral administration; format: functional; procedure, shortened: as §2

**Q.** `O=C(O)c1ccc(OCCn2ccnc2)cc1` [DAZOXIBEN] was tested. Which survival at 10 mg/kg (Mus musculus [1]) did it give?
**A.** 30%

**Q.** And the survival at 25 mg/kg (Mus musculus [2])?
**A.** 67%

**Q.** And the IC50 (Homo sapiens [3])?
**A.** 2.28 µM

**Q.** And the survival at 10 mg/kg (Mus musculus [4])?
**A.** 20%

**Q.** And the survival at 10 mg/kg (Mus musculus [5])?
**A.** 50%

**Q.** And the survival at 10 mg/kg (Mus musculus [6])?
**A.** 20%

**Q.** What about the survival at 10 mg/kg (Mus musculus [7]) of the same compound?
**A.** 10%

**Q.** What about the survival at 10 mg/kg (Mus musculus [8]) of the same compound?
**A.** 40%

**Q.** Which results are given for `CCOC(=O)/C(C)=C\c1ccc(Cc2cccnc2)n1CC`?
**A.** IC50 (Homo sapiens [3]): 14 µM; Relative potency (Homo sapiens [9]): 0.14

**Q.** With `CCOC(=O)/C(C)=C\c1ccc(Cc2cccnc2)n1-c1ccccc1` as the compound, how does the IC50 (Homo sapiens [3]) read?
**A.** 180 µM

**Q.** And the Relative potency (Homo sapiens [9])?
**A.** 0.01

**Q.** What does the source list for `C/C(=C/c1cc(Cc2cccnc2)n(C(C)(C)C)c1)C(=O)O`?
**A.** Relative potency [10]: 43; survival at 10 mg/kg (Mus musculus [11]): 30%

**Q.** Which results are given for `CCOC(=O)/C(C)=C\c1ccc(Cc2cccnc2)n1C(C)C`?
**A.** IC50 (Homo sapiens [3]): 32 µM; Relative potency (Homo sapiens [9]): 0.06

**Q.** `CCOC(=O)[C@H](CCc1ccccc1)N[C@@H](C)C(=O)N1CCC[C@H]1C(=O)O` was tested. Which ED (Rattus norvegicus) did it give?
**A.** 4 mg/kg

**Q.** Which IC50 (Homo sapiens [3]) does the source give for `Cc1c(Cn2ccnc2)c2ccccc2n1CCC(=O)O` [DAZMEGREL] here?
**A.** 1.9 µM

**Q.** And the Relative potency (Homo sapiens [9])?
**A.** 1

**Q.** And the survival at 10 mg/kg (Mus musculus [4])?
**A.** 20%

**Q.** And the survival at 10 mg/kg (Mus musculus [12])?
**A.** 11%

**Q.** And the survival at 10 mg/kg (Mus musculus [5])?
**A.** 20%

**Q.** And the survival at 10 mg/kg (Mus musculus [6])?
**A.** 0%

**Q.** And the survival at 10 mg/kg (Mus musculus [7])?
**A.** 10%
